Read-outs that look alike come from different tables or passages of the source.
Experiments:
[1] = Picosecond pump-probe transient absorption, singlet and triplet lifetimes; format: physicochemical; conditions: for kpF rate constant for the photo-Favorskii process: calculated as φdis/3τ
Outline: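 Transient absorption used the femtosecond pump–supercontinuum probe method. Pump pulses were 266 nm, 1 μJ, <100 fs. The supercontinuum probe spanned 270–690 nm, with both beams focused to 0.2 mm on sample flowing through a 0.4 mm cell. Detection was by photodiode array. Spectra were corrected for chirp and solvent contribution. kpF was taken as φdis/3τ.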

[2] = Quantitative photolysis, quantum yields for disappearance; format: physicochemical; conditions: for φdis (1-octanol): solvent 1-octanol
Outline: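 Test compound (1–9 mM) with caffeine or 4-acetamidophenol internal standard was dissolved in water, buffer, salt solution or solvent in quartz tubes. Samples were irradiated in a Rayonet reactor with two 3000 Å lamps, or at 350 nm for the TRIS pH 9.0/LiClO4 case. Aliquots taken every 30 s up to 5 min (<20% conversion) went to LC/UV or LC/MS/MS. Photon flux came from ferrioxalate actinometry. At least three independent runs were done.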

[3] = Nanosecond flash photolysis, decay of the 340-nm transient; format: physicochemical; conditions: water containing ca. 10 % ACN
[4] = Stern-Volmer quenching with potassium sorbate; format: physicochemical; conditions: H2O
Outline: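 pHP-GABA solutions (0.001–0.01 M) were diluted with potassium sorbate (0–0.1 M) in water. They were photolyzed under the quantum-yield conditions, and GABA-release quantum efficiencies were measured. KSV was the slope of φ0/φ versus [Q]. Triplet lifetime was derived assuming kq equals the diffusion rate, 7.2 × 10^9 […].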

[5] = wholly aqueous solution; cited from earlier work
[6] = Effect of H2O on the rate of disappearance of the 390-400 nm band; format: physicochemical; conditions: CH3CN cosolvent
[7] = cited from earlier work

NCCCC(=O)OCC(=O)c1ccc(O)cc1 [compound 1, pHP GABA]
1τ singlet lifetime ([1]; H2O): 2.3 ps
3τ triplet lifetime ([1]; H2O): 0.34 ns
kpF rate constant for the photo-Favorskii process ([1]; H2O): 6.00 10^8 s^−1
φdis (1-octanol) [2]: 0.12

NCCCC(=O)OCC(=O)c1ccc(O)c(OC(F)(F)F)c1 [compound 2, CF3O-pHP GABA]
3τ triplet lifetime ([1]; 10% CH3CN/H2O, pump-probe): 0.71 ns
3τ triplet lifetime ([1]; H2O): 0.46 ns
kpF rate constant for the photo-Favorskii process ([1]; H2O): 1.98 10^8 s^−1
kdec decay rate constant of the 340-nm transient [3]: ~6.5e+06 s⁻¹
KSV Stern-Volmer constant [4]: 20 M⁻¹
quantum yield in 10% H2O:CH3CN ([2]; 10% (v:v) H2O:CH3CN): 0.12
quantum yield in dry CH3CN ([2]; dry CH3CN): 0.03
φdis (1-octanol) [2]: 0.14
release of the amino acid upon irradiation ([2]; λ > 300 nm, aqueous media, ambient conditions): quantitatively released

CCOP(=O)(OCC)OCC(=O)c1ccc(O)cc1 [pHP diethyl phosphate]
3τ triplet lifetime [5]: 60 ps
3kdis ([6]; 74.53 mol % H2O): 3.30 × 10^9 S^−1
3kdis ([6]; 95.14 mol % H2O): 9.95 × 10^9 S^−1
3kdis ([6]; 100.00 mol % H2O): 1.6 × 10^10 S^−1
3kdis ([7]; 0.00 mol % H2O, CH3CN, ref B. Hellrung, J. Wirz unpublished): 2.62 × 10^5 S^−1
3kdis ([7]; 5.04 mol % H2O, CH3CN cosolvent, ref B. Hellrung, J. Wirz unpublished): 2.72 × 10^6 S^−1
3kdis ([7]; 7.51 mol % H2O, CH3CN cosolvent, ref B. Hellrung, J. Wirz unpublished): 6.56 × 10^6 S^−1
3kdis ([7]; 10.00 mol % H2O, CH3CN cosolvent, ref B. Hellrung, J. Wirz unpublished): 1.15 × 10^7 S^−1
3kdis ([7]; 15.03 mol % H2O, CH3CN cosolvent, ref B. Hellrung, J. Wirz unpublished): 3.84 × 10^7 S^−1
3kdis ([7]; 24.54 mol % H2O, CH3CN cosolvent, ref Phillips 14): 1.11 × 10^8 S^−1
3kdis ([7]; 34.05 mol % H2O, CH3CN cosolvent, ref Phillips 14): 4.17 × 10^8 S^−1
3kdis ([7]; 49.38 mol % H2O, CH3CN cosolvent, ref Phillips 14): 7.81 × 10^8 S^−1
3kdis ([7]; 55.64 mol % H2O, CH3CN cosolvent, ref Phillips 14): 1.25 × 10^9 S^−1
3kdis ([7]; 66.11 mol % H2O, CH3CN cosolvent, ref Phillips 14): 1.89 × 10^9 S^−1
3kdis ([7]; 89.77 mol % H2O, CH3CN cosolvent, ref Phillips 14): 3.45 × 10^9 S^−1
